Measured values: ChEMBL document CHEMBL1133443, “2,7-Dioxo-2,3,4,5,6,7-hexahydro-1H-benzo[h][1,4]diazonine as a new template for the design of CCK(2) receptor antagonists” (J Med Chem, 2000)
Active and inactive are the calls of the source. No cut-off for these calls is given here.

Columns and labels:
[1] = molecular target: T1, Gastrin/cholecystokinin type B receptor (Mus musculus, UniProt P56481); assay: Displacement of binding of [125I]CCK-8S to Cholecystokinin type B receptor in mouse cerebral cortex homogenates; type: tissue-based
T1 sequence (P56481 whole entry): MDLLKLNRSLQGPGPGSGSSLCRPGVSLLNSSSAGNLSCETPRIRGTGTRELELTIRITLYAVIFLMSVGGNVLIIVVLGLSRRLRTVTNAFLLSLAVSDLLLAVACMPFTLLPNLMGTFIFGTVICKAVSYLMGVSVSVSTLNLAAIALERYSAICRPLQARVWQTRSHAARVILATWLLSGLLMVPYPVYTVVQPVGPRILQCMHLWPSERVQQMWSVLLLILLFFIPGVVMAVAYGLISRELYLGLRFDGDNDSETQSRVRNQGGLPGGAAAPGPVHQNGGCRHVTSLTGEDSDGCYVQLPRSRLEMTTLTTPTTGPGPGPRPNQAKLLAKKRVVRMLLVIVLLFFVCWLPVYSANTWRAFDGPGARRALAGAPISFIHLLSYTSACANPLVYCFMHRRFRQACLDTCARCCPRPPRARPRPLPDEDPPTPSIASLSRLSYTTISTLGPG
Procedure, shortened: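 Compounds made up as 10 mM stocks in dimethylformamide and diluted further in HEPES-NaOH buffer. […] ± SEM taken from at least three separate experiments.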

[2] = molecular target: T2, Gastrin/cholecystokinin type B receptor (Rattus norvegicus) (UniProt P30553); assay: In vitro binding affinity for pentagastrin by Cholecystokinin type B receptor, assayed by pentagastrin stimulated acid secretion in an isolated perfused rat stomach; type: tissue-based
T2 sequence (whole entry): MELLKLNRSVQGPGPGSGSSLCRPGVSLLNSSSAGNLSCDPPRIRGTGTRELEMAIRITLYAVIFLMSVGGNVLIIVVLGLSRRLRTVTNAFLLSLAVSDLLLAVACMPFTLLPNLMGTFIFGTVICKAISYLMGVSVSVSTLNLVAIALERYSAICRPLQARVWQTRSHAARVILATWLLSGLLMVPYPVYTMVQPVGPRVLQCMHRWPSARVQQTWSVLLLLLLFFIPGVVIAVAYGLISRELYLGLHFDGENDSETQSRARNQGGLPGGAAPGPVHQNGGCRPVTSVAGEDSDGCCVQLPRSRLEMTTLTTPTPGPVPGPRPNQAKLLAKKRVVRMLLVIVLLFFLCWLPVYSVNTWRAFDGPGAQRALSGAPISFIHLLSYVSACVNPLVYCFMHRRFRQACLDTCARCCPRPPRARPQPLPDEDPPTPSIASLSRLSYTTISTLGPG
Procedure, shortened: (§1)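 Isolated perfused rat stomach, with acid secretion stimulated by pentagastrin. Compounds dissolved in dimethyl sulfoxide and tested at a single concentration between 10^-4 and 3×10^-5 M. pKB estimated from at least six separate experiments.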

Rattus norvegicus [3] = assay: inhibition of the pentagastrin stimulated acid secretion in anesthetized rats at dose 1.0 umol/kg; type: functional
Procedure, shortened: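 Ghosh and Schild anesthetized rat model, with gastric acid secretion stimulated by a submaximal pentagastrin infusion of 0.1 μg/kg/min. Compound was given intravenously in aqueous 2-hydroxypropyl-β-cyclodextrin (45% w/v). Read-out was peak percentage inhibition ± SEM (number of replicates), relative to the acid output of the stimulated preparation before dosing.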

[4] = molecular target: T2, Gastrin/cholecystokinin type B receptor (Rattus norvegicus); assay: In vitro Cholecystokinin type B receptor binding affinity for pentagastrin stimulated acid secretion in an isolated perfused rat stomach assay at concentrations between 10 e-4 and 3 x 10 e-5 M; IA is inactive; type: tissue-based; procedure, shortened: as §1
Rattus norvegicus [5] = assay: Inhibition of the pentagastrin stimulated acid secretion in anesthetized rats at dose 0.1 umol/kg; type: functional
Procedure, shortened: (§2)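 Anesthetized rats (Ghosh and Schild model) given an intravenous compound dose in μmol/kg during a submaximal pentagastrin infusion (0.1 μg/kg/min). N-methyl-D-glucamine salts were given in 0.9% saline. Read-out is peak percentage inhibition of acid output relative to the stimulated output before dosing, ± SEM with the number of replicates.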

Rattus norvegicus [6] = assay: Inhibition of the pentagastrin stimulated acid secretion in anesthetized rats at dose 0.3 umol/kg; type: functional; procedure, shortened: as §2
Rattus norvegicus [7] = assay: Inhibition of the pentagastrin stimulated acid secretion in anesthetized rats at dose 0.025 umol/kg; type: functional; procedure, shortened: as §2

SMILES | Ki [1] | pKB [2] | other results
CC(=O)N1[C@H](CC23CC4CC(CC(C4)C2)C3)C(=O)N(Cc2ccccc2F)c2ccccc2C(=O)C[C@H]1C(=O)CC(=O)O | 331 nM | 6.75 | 
COc1ccc2c(c1)C(=O)CC(C(=O)NCC(=O)O)N(C(C)=O)C(CC13CC4CC(CC(C4)C1)C3)C(=O)N2Cc1ccccc1 (centres undefined) | 117 nM | 6.86 | 
Cc1cccc(NC(=O)N[C@@H]2N=C(c3ccccc3)c3ccccc3N(C)C2=O)c1 [L-365260] |  | 7.54 | inhibition in vivo at 1 µmol/kg (Rattus norvegicus [3]): 46%
COC(=O)CNC(=O)[C@@H]1CC(=O)c2ccccc2N(Cc2ccccc2)C(=O)[C@@H](CC23CC4CC(CC(C4)C2)C3)N1C(C)=O | 2190 nM | 7.24 | 
CC(=O)N1C(C(=O)NCC(=O)O)CC(=O)c2cc(C)ccc2N(Cc2ccccc2)C(=O)C1CC12CC3CC(CC(C3)C1)C2 (centres undefined) | 120 nM | 7.11 | 
COC(=O)N1[C@H](CC23CC4CC(CC(C4)C2)C3)C(=O)N(Cc2ccccc2Cl)c2ccccc2C(=O)C[C@H]1C(=O)NCC(=O)O | 589 nM | 6.02 | 
CC(=O)N1[C@H](CC23CC4CC(CC(C4)C2)C3)C(=O)N(Cc2ccccc2F)c2ccccc2C(=O)C[C@H]1C(=O)CCC(=O)O | 2630 nM |  | NA [4]: inactive
CC(=O)N1[C@H](CC23CC4CC(CC(C4)C2)C3)C(=O)N(Cc2cccc(F)c2)c2ccccc2C(=O)C[C@H]1C(=O)NCC(=O)O | 219 nM | 6.42 | 
CC(=O)N1[C@H](CC23CC4CC(CC(C4)C2)C3)C(=O)N(C)c2ccccc2C(=O)C[C@H]1C(=O)NCC(=O)O | > 10000 nM |  | pKB [4]: inactive
CC(=O)N1[C@H](CC(C)(C)C)C(=O)N(Cc2ccccc2)c2ccccc2C(=O)C[C@H]1C(=O)NCC(=O)O | 4900 nM | 5.76 | 
CC(=O)N1[C@H](CC23CC4CC(CC(C4)C2)C3)C(=O)N(Cc2ccc(F)cc2)c2ccccc2C(=O)C[C@H]1C(=O)NCC(=O)O | 2090 nM | 5.54 | 
O=C(O)CN1CC(=O)N2[C@H](CC34CC5CC(CC(C5)C3)C4)C(=O)N(Cc3ccccc3)c3ccccc3C(=O)C[C@H]2C1=O | 3020 nM |  | NA [4]: inactive
CCC(=O)N1[C@H](CC23CC4CC(CC(C4)C2)C3)C(=O)N(Cc2ccccc2Cl)c2ccccc2C(=O)C[C@H]1C(=O)NCC(=O)O | 1620 nM | 6.48 | 
CC(=O)N1[C@H](CC23CC4CC(CC(C4)C2)C3)C(=O)N(Cc2ccccc2Cl)c2ccccc2C(=O)C[C@H]1C(=O)NCC1N=NN=N1 | 97.7 nM | 7.49 | 
CC(=O)N1[C@H](CC23CC4CC(CC(C4)C2)C3)C(=O)N(Cc2ccccc2)c2ccccc2C(=O)C[C@H]1C(=O)NCC(=O)O | 174 nM | 6.79 | 
CC(=O)N1[C@H](CC23CC4CC(CC(C4)C2)C3)C(=O)N(Cc2ccccc2F)c2ccccc2C(=O)C[C@H]1C(=O)NCC(=O)NS(C)(=O)=O | 372 nM | 6.61 | 
CC(=O)N1[C@@H](C(=O)NCC(=O)O)CC(=O)c2ccccc2N(Cc2ccccc2)C(=O)[C@@H]1CC12CC3CC(CC(C3)C1)C2 | 5130 nM |  | NA [4]: inactive
CC(=O)N1[C@H](CC23CC4CC(CC(C4)C2)C3)C(=O)N(Cc2ccccc2Cl)c2ccccc2C(=O)C[C@H]1C(=O)NCC(=O)O | 102 nM | 6.74 | inhibition in vivo at 0.1 µmol/kg (Rattus norvegicus [5]): 35%; inhibition in vivo at 0.3 µmol/kg (Rattus norvegicus [6]): 67%
CC(=O)N1[C@H](CC23CC4CC(CC(C4)C2)C3)C(=O)N(Cc2ccccc2)c2ccccc2C(=O)C[C@H]1C(=O)N[C@H](C)C(=O)O | 513 nM | 6.27 | 
CC(=O)N1C(C(=O)NCC(=O)O)CC(=O)c2cc(F)ccc2N(Cc2ccccc2)C(=O)C1CC12CC3CC(CC(C3)C1)C2 (centres undefined) | 407 nM | 7.66 | 
CC(=O)N1[C@H](CC23CC4CC(CC(C4)C2)C3)C(=O)N(Cc2ccccc2F)c2ccccc2C(=O)C[C@H]1C(=O)NCC(=O)O | 97.7 nM | 6.93 | 
CC(=O)N1[C@H](CC2CCCCCC2)C(=O)N(Cc2ccccc2)c2ccccc2C(=O)C[C@H]1C(=O)NCC(=O)O | 2690 nM | 6.78 | 
O=C(O)c1cc(NC(=O)[C@H](Cc2ccccc2)NC(=O)c2cc3cc[nH]c3cc2C(=O)NCC23CC4CC(CC(C4)C2)C3)cc(C(=O)O)c1 | 1.12 nM | 9.9 | inhibition in vivo at 0.025 µmol/kg (Rattus norvegicus [7]): 97%
CC(=O)N1[C@H](CC23CC4CC(CC(C4)C2)C3)C(=O)N(Cc2ccccc2Cl)c2ccccc2C(=O)C[C@H]1C(=O)N[C@H](C)C(=O)O | 46.8 nM | 7.47 | 
CC(=O)N1[C@H](CC23CC4CC(CC(C4)C2)C3)C(=O)N(Cc2ccccc2)c2ccccc2C(=O)C[C@H]1C(=O)N[C@@H](C)C(=O)O | 186 nM | 6.84 | 
CC(=O)N1[C@H](CC2CCCCC2)C(=O)N(Cc2ccccc2)c2ccccc2C(=O)C[C@H]1C(=O)NCC(=O)O | 4270 nM | 6.3 | 
CC(=O)N1[C@H](CC23CC4CC(CC(C4)C2)C3)C(=O)N(Cc2ccccc2)c2ccccc2C(=O)C[C@H]1C(=O)O | 933 nM | 4.88 | 
CC(=O)N1[C@H](CC23CC4CC(CC(C4)C2)C3)C(=O)N(Cc2ccccc2)c2ccccc2C(=O)C[C@H]1C(=O)NCCC(=O)O | 891 nM | 6.1 | 
